Assay outcomes from PubChem BioAssay.
A selection: hits, their analogues and other compounds. The true share with any hit is near 2.9%.
CHO-K1 Ca ag: counter-screen for M1 agonists: effect in parental CHO-K1 cells; Fluo-8 calcium fluorescence; scaled to maximal ATP response, vehicle zero; activation, % at 3 µM; hit rate 0.48% among 360,000; AID 602248, 2012; in the data active means activation above about 15%;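 further: untransfected CHO-K1 host cells lacking M1 receptor as counterscreen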
OX1R antag-1: antagonists of human orexin 1 receptor (OX1R) | Orexin/Hypocretin receptor type 1 (Homo sapiens), O43613 | OX1R-expressing cells, FRET antagonist read-out | inhibition, % at 6.6 µM | hit rate 1.8% among 330,000 | AID 485270, 2010; in the data active means inhibition mostly above about 38%, no sharp cut-off; inactive means mostly below about 40%;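 further: 0% = agonist challenge alone and 100% = reference antagonist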
Target sequence (O43613 whole entry, looked up): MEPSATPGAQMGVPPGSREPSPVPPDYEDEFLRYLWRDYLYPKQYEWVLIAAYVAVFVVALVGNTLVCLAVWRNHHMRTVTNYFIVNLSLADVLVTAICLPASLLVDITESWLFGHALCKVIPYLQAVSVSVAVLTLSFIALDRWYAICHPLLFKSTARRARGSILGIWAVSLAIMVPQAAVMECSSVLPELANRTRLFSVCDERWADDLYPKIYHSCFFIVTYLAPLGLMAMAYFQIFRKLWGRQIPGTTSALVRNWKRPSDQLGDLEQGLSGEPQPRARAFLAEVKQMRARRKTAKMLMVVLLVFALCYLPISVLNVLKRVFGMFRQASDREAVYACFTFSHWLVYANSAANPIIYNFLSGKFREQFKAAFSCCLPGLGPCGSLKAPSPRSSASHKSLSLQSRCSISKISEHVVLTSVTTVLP
CHO-K1 Ca PAM: nonselective calcium activators in parental CHO-K1 cells, primary screen, counter-screen for M1 PAM project, cell-based, Fluo-8 calcium fluorescence, full deck, 1536-well. ATP EC20; 0% at ATP EC20, 100% at ATP max. activation, % at 3 µM. hit rate 0.02% among 360,000. AID 602247, 2012;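 active means activation above the run cutoff, the mean activation of all test compounds plus 3 SD, cut at about 40% in these data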;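 further: peak over basal fluorescence ratio in a 140 s read after ATP addition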
CHO-K1 Ca antag: M1 antagonist counterscreen hit in parental CHO-K1 cells | ATP-induced calcium, Fluo-8 fluorescence | inhibition, % at 3 µM | hit rate 0.6% among 360,000;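 active means inhibition above a per-plate cutoff, the plate's mean sample inhibition plus 3 SD, cut at about 24% in these data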;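 further: 0% = DMSO plus EC80 ATP and 100% = DMSO alone without ATP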
CHO parental Ca: ATP-evoked calcium signal inhibitors, parental CHO, primary screen, counter-screen for OX1R antagonist project, cell-based, fluorescence, Fluo-8 calcium dye; inhibition, % at 5.6 µM; hit rate 0.63% among 330,000; parental CHO-K1, ATP-induced calcium, Fluo-8 fluorescence;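 active means inhibition above that plate's mean sample inhibition plus 3 SD, cut at about 26% in these data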;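 further: 0% = ATP-challenged DMSO wells and 100% = DMSO wells without ATP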
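test system = CHO parental line | reagent = ATP stimulus | measured by = intracellular calcium via Fluo-8 no-wash fluorescent dye | control set = ATP and no-ATP DMSO wells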
OX1R antag-2: OX1R (HCRTR1) antagonists, primary screen, fluorescence, CHO/OX1R cells, Fluo-8 calcium, orexin A; inhibition, % at 5 µM; Fluo-8 calcium fluorescence; AID 434989, 2010; hit rate 0.43% among 330,000;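 active means inhibition above its plate's threshold, mean inhibition of all tested compounds on the plate plus 3 SD, cut at about 37% in these data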;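 further: 0% = orexin A challenge wells and 100% = SB-334867-A antagonist wells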
Starred values were filed as active, the others as inactive; . = no result given.

SMILES	CHO-K1 Ca ag	OX1R antag-1	CHO-K1 Ca PAM	CHO-K1 Ca antag	CHO parental Ca	OX1R antag-2
COc1cc(C2CC(c3cccs3)=NN2C(=O)CCl)ccc1OC(F)F (stereo not drawn)	1	20	22	-15	-23	-32
COC(=O)c1ccccc1NC(=O)c1ccccc1SC	0	15	-3	11	-35	-20
O=[N+]([O-])c1ccc(-c2csc3[n+]2CCS3)cc1	1	74*	18	-6	-13	-20
O=C(CCNS(=O)(=O)c1ccc(Cl)cc1)N1CCN(c2ncccn2)CC1	1	.	15	-6	.	.
Cc1nn(Cc2c(Cl)cccc2Cl)c(C)c1NC(=O)/C=C/c1cnn(C)c1C	1	56*	12	-5	-5	6
CCOC(=O)N/N=C(/C)c1ccc(N2C(=O)C3CCCCC3C2=O)cc1 (stereo not drawn)	1	17	19	-18	4	0
CCN(CC)C(=O)Cn1cc(C(=O)C(=O)N2CCN(Cc3ccc4c(c3)OCO4)CC2)c2ccccc21	1	6	-4	-15	-19	-24
O=C(O)CN1C(=O)c2cccc(Oc3ccc(Cl)cc3)c2C1=O	-1	26	-5	30*	-7	-3
Cc1ccc(S(=O)(=O)N(C)CC(=O)NCC(c2ccco2)N(C)C)cc1 (stereo not drawn)	0	9	-15	-7	-8	-25
N#C/C(=C/c1ccc(N2CCOCC2)o1)C(=O)NC1CCCCC1	7	12	13	-7	-1	-13
C[C@H]1CN([C@@H](C)CO)S(=O)(=O)c2ccc(Br)cc2O[C@@H]1CN(C)C(=O)CCN1CCCCC1	0	.	6	-9	.	.
CN(C)C(/C=C/Nc1cccc([N+](=O)[O-])c1)=C(C#N)C#N	1	50*	11	0	-6	5
Nc1ccc(O)c([N+](=O)[O-])c1	0	49*	-5	11	5	-10
COc1ccc(CN(C)C(=O)C2CCN(C(=O)Nc3ccccc3)CC2)cc1	1	19	-27	26*	6	-6
O=C(CN1C(=O)S/C(=C/c2ccccn2)C1=O)N1CCOCC1	1	55*	11	-6	-1	-5
Cc1cc(S(=O)(=O)Nc2ccc3cn[nH]c3c2)c(C)cc1Cl	8	28	-9	-8	40*	7
c1ccc(-c2nnnn2-c2ccccc2)cc1	1	.	10	-7	.	.
CCCc1ccc(OCC(=O)Nc2cc(S(=O)(=O)CC)ccc2O)cc1	16*	2	6	-6	2	-1
O=C(Cc1ccc(S(=O)(=O)N2CCOCC2)s1)N1CCN(c2cccc(C(F)(F)F)c2)CC1	18*	44	-5	19	24	14
O=C(Nc1ccc(C(=O)O)cc1)Nc1ccc([N+](=O)[O-])cc1	0	9	-5	2	-9	-10
CCCCCCCCC(=O)NNC(=O)c1c(O)c2ccccc2n(CCC)c1=O	0	16	24	-6	34*	-13
O=S(=O)(c1ccc(F)cc1)N1CCN(C(=S)NC2CC2)CC1	0	-6	-10	-6	13	7
Fc1ccc(Nc2nc(NCc3cccs3)nc3ccsc23)cc1	5	.	5	-3	.	.
Oc1c(I)cc(Cl)c2cccnc12	0	61*	14	2	41*	49*
Nc1cc(=O)[nH]c(=S)n1-c1ccccc1	0	14	-7	32*	-4	9
SMILES	CHO-K1 Ca ag	OX1R antag-1	CHO-K1 Ca PAM	CHO-K1 Ca antag	CHO parental Ca	OX1R antag-2
CC(=O)c1cccc(NC(=O)Nc2cccs2)c1	1	22	-3	26*	-17	-10
COc1ccc(N2CCN(C(=O)C3CC(=O)N(c4ccc(C)cc4)C3)CC2)cc1 (stereo not drawn)	0	33	18	-18	-6	-24
O=C(N=Nc1c(O)[nH]c2ccccc12)c1cc(NS(=O)(=O)c2cccs2)cc(NS(=O)(=O)c2cccs2)c1	2	14	12	-17	10	-1
CCOC(=O)c1c(-c2ccccc2)csc1NC(=O)c1ccc(N2C(=O)CCC2=O)cc1	0	27	-13	25*	-10	34
COc1ccccc1NS(=O)(=O)c1cccc(NC(=O)c2cc3ccccc3oc2=O)c1	1	10	15	-1	-5	-36
Cc1cccc(C(=O)OCC(=O)N2CCC(c3ccccc3)=N2)c1O	0	24	-7	16	-7	-25
CCOC(=O)N1CCN(C(=O)CSCC(=O)Nc2nc(-c3ccc(C)cc3)cs2)CC1	0	6	12	0	-26	-31
CC1=NNC(=O)C1CC(=O)N/N=C(\C)c1cccs1 (stereo not drawn)	0	11	12	-1	-7	3
[O-][N+]1=c2ccc(Nc3ccccc3)cc2=NC12CCCCC2	0	47*	10	-4	-19	-10
CCOc1ccc(OCCN2C(=O)NC(Cc3c[nH]c4ccccc34)C2=O)cc1 (stereo not drawn)	1	43*	-3	21	-17	16
COCCCn1c(=NC(=O)c2ccncc2)c(C#N)cc2c(=O)n3cccc(C)c3nc21	0	41*	-6	22	-7	-15
COc1ccc(NC(=O)/C(C#N)=C\c2ccc(N3CCOCC3)o2)cc1	54*	59*	-20	35*	47*	54*
CSc1nnc2c(n1)OC(c1ccc(C(=O)O)cc1)N(C(C)=O)c1ccccc1-2 (stereo not drawn)	0	50*	0	-7	-5	-3
COC(=O)c1[nH]c2cc(OC)c(OC)cc2c1NC(=O)CN1C[C@H]2C[C@@H](C1)c1cccc(=O)n1C2	0	3	0	-16	-7	-11
C/C(CC(=O)Nc1ccc([N+](=O)[O-])cc1)=N/NC(=O)C1CC12CCC2 (stereo not drawn)	1	11	8	-10	27	28
CCOC(=O)N1CCN(S(=O)(=O)N2CCCC(C(=O)NCc3ccccc3OC)C2)CC1 (stereo not drawn)	1	8	12	-6	-16	-27
COc1ccc(/C=C2\SC(=O)N(CCNC(=O)Cn3[nH]c(=O)c4ccccc4c3=O)C2=O)cc1	0	9	-2	1	-10	-4
Cc1cc(-n2c(=O)c(C#N)cc3c(=O)n4cccc(C)c4nc32)no1	0	36	15	3	-4	-5
